Assay [1] has as its target T1, Androgen receptor (Homo sapiens) (UniProt P10275).
T1 sequence (whole entry): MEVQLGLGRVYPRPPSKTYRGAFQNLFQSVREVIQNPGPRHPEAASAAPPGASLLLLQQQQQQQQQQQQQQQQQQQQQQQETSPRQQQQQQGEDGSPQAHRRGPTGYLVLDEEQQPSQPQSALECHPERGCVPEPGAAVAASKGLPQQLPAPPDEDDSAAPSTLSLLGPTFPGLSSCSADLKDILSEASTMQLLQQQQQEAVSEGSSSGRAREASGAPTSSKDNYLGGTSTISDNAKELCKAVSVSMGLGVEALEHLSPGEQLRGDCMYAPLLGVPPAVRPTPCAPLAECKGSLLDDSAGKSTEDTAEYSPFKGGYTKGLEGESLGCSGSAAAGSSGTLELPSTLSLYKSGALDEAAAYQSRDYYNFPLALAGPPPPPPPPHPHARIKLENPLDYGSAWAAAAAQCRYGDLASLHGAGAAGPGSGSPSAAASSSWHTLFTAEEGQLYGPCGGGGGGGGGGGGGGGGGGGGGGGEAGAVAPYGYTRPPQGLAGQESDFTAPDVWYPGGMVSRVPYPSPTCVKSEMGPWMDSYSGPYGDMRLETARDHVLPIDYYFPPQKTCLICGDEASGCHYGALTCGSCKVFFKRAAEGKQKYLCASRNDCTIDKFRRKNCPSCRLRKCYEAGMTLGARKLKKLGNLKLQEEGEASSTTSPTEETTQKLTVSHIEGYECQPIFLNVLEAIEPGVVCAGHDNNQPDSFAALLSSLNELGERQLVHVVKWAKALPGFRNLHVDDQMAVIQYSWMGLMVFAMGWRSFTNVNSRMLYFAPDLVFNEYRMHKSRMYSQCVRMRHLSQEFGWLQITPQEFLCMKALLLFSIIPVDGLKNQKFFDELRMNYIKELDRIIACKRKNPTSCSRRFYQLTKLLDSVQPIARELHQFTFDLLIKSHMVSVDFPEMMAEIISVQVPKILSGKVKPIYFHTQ
Description: Antiandrogenic activity against human LNCaP cell line by AR transactivation assay in presence of […] at 5 uM. The class given is functional, cell-based. The procedure, abridged: (§1)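 LNCaP cells (endogenous mutant AR), kept in RPMI with 10% fetal calf serum and antibiotics, were plated 48 h before transfection. They were transfected for 5 h (SuperFect) with MMTV-luciferase reporter plus pRL-SV40 internal control, then moved to RPMI with 10% charcoal dextran-stripped serum. After 24 h, cells got 1 nM DHT plus compound for 24 h. Read-out was dual luciferase normalized to the internal control, as % of DHT-alone transactivation.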

The test system of assay [2] is PC-3. The experiment in a line: Cytotoxicity against human PC3 cell line. It is filed as functional, cell-based. To be noted: Homo sapiens, PC-3; read-out: IC50.
The target in assay [3] is T1, Androgen receptor (Homo sapiens). Description: Antiandrogenic activity against human PC3 cell line transfected with wild-type AR by AR transactivation assay in presence of […] at 5 uM. It is filed as functional, cell-based. The conditions noted are these: PC-3. The essentials: (§2)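 PC-3 host cells (no functional AR), kept in DMEM with 10% fetal calf serum and antibiotics, were plated 24 h before transfection. They were transfected for 5 h (SuperFect) with wild-type AR plasmid pSG5AR, MMTV-luciferase reporter and pRL-SV40 control, then moved to DMEM with 10% charcoal-stripped serum. After 24 h, cells got 1 nM DHT plus compound for 24 h. Dual-luciferase signal was normalized to the internal control and given as % of DHT-only.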

Assay [4] concerns LNCaP. The experiment in a line: Cytotoxicity against human LNCaP cell line. The class given is functional, cell-based.
Assay [5] has as its system LNCaP. Description: Inhibition of growth of human LNCaP cell line at 20 ug/ml. It is filed as functional. The essentials:
(§3)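 Growth assay in human prostate cancer cells (LNCaP in RPMI, PC-3 in DMEM, each with 10% fetal calf serum and antibiotics). Cells were exposed to compound for 2 days. Value is % inhibition of cell growth at 20 μg/ml. Variation between replicate experiments was ≤5%.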

The subject of assay [6] is PC-3. Description: Inhibition of growth of human PC3 cell line at 20 ug/ml. It is filed as functional. The essentials:
as §3

The target of assay [7] is T1, Androgen receptor (Homo sapiens). Description: Antiandrogenic activity against human LNCaP cell line by AR transactivation assay in presence of […] at 3 uM. It is filed as functional, cell-based. The procedure, abridged: as §1
Assay [8] shares this target. The experiment in a line: Antiandrogenic activity against human PC3 cell line transfected with wild-type AR by AR transactivation assay in presence of […] at 3 uM. It is filed as functional, cell-based. To be noted: PC-3. The procedure, abridged: as §2

The structures appear in SMILES notation.

As to `COc1ccc(/C=C/C(=O)C(/C=C/C#N)=C(O)/C=C/c2ccc(OC)c(OC)c2)cc1OC`, the Activity in assay [1] was 42%; in assay [3], 68%. Moreover, the IC50 (usually the concentration that inhibits the measured activity by half) turned out to be 700 nM with PC-3 [2] and 200 nM with LNCaP [4].

On to `O=C(/C=C(O)/C=C/c1ccc(CO)o1)/C=C/c1ccc(CO)o1`, for which the inhibition at 20 µg/mL with LNCaP [5] and in the assay with PC-3 [6] was 37% throughout.

Consider `CCO/C(O)=C/C=C(C(=O)/C=C/c1ccc(OC)c(OC)c1)C(=O)/C=C/c1ccc(OC)c(OC)c1`, for which the Activity is 6% in assay [1] and 40% in assay [3]. Moreover, the IC50 with PC-3 [2] is 1000 nM; in the assay on LNCaP [4], 200 nM.

As to `CCO/C(O)=C/C=C(C(=O)/C=C/c1ccc(OC2CCCCO2)c(OC)c1)C(=O)/C=C/c1ccc(OC2CCCCO2)c(OC)c1` (stereo not drawn), the IC50 in the assay on PC-3 [2] is 3100 nM; in the assay with LNCaP [4], 2600 nM. Further, the Activity in assay [7] was 54%; in assay [8] it was 46%.

Consider `CCOC(=O)CC/C(C(=O)/C=C/c1ccc(O)c(OC)c1)=C(O)\C=C\c1ccc(O)c(OC)c1`, for which the Activity in assay [1] is 4%; in assay [3], 13%. For the same compound, the IC50 with PC-3 [2] amounted to 5100 nM; in the assay with LNCaP [4], 1500 nM.

These data come from ChEMBL document CHEMBL1138035, “Antitumor agents. 250. Design and synthesis of new curcumin analogues as potential anti-prostate cancer agents” (J Med Chem, 2006).
